Values after ≈ are worked out from the molar mass of the structure shown.
Legend:
[1] = Inhibitory effect on the proliferation of murine mammary carcinoma FM3A cells; assay type: functional, cell-based; conditions: Mus musculus
How it was run: (§1)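 5 × 10^4 cells were suspended in growth medium in microplate wells with varying concentrations of compound. They grew for 48 h at 37 °C in a humidified CO2-controlled atmosphere and were then counted in a Coulter counter. IC50 is the concentration inhibiting cell proliferation by 50%.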

L1210 [2] = test: Inhibitory effect on the proliferation of murine leukemia L1210 cells; assay type: functional, cell-based; conditions: Mus musculus; how it was run: as §1
MT4 [3] = test: Inhibitory effect on the proliferation of human T-lymphocyte MT-4 cells; assay type: functional, cell-based
How it was run: (§2)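 MT-4 cells (7.5 × 10^4 per well) in growth medium were incubated with graded compound concentrations for 120 h at 37 °C in a humidified CO2 atmosphere. Cell viability was assessed by trypan blue dye exclusion. IC50 is the concentration required for 50% inhibition of proliferation.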

[4] = Inhibitory effect on the proliferation of human T-lymphoblast molt/4F cells; assay type: functional
How it was run: (§3)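 7.5 × 10^4 cells in growth medium were exposed in microplate wells to a range of compound concentrations. Proliferation ran 72 h at 37 °C under humidified, CO2-controlled conditions, followed by Coulter counter cell counts. IC50 is the compound concentration giving 50% inhibition of proliferation.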

Raji [5] = test: Inhibitory effect on the proliferation of human B-lymphoblast Raji cells; assay type: functional, cell-based; how it was run: as §3
MT4 [6] = test: Inhibitory effect on the proliferation of human T-lymphocyte MT-4 cells.; assay type: functional, cell-based; how it was run: as §2
Raji [7] = test: Inhibitory effect on the proliferation of human B-lymphoblast Raji cells.; assay type: functional, cell-based; how it was run: as §3
L1210 [8] = test: Inhibitory effect on the proliferation of murine leukemia L1210 cells.; assay type: functional, cell-based; conditions: Mus musculus; how it was run: as §1
[9] = Inhibitory effect on the proliferation of T-lymphoblast molt/4F cells.; assay type: functional; conditions: Homo sapiens; how it was run: as §3

SMILES	IC50 (L1210 [2])	IC50 (Raji [5])	IC50 (Raji [7])	IC50 (L1210 [8])	IC50 [1]	IC50 (MT4 [3])	IC50 [4]	IC50 (MT4 [6])	IC50 [9]
COc1cccc(OC/C=C(\C)CC/C=C(\C)C2CC(=O)C(C)(C)O2)c1 (stereo not given)	66.5 µg/mL (≈ 186 µM)	50 µg/mL (≈ 139 µM)			68.7 µg/mL (≈ 192 µM)	51.5 µg/mL (≈ 144 µM)	33.8 µg/mL (≈ 94.3 µM)		
C/C(=C\COc1ccccc1)CC/C=C(\C)C1CC(=O)C(C)(C)O1 (stereo not given)	64 µg/mL (≈ 195 µM)	50.7 µg/mL (≈ 154 µM)			59 µg/mL (≈ 180 µM)	43.1 µg/mL (≈ 131 µM)	27.6 µg/mL (≈ 84 µM)		
C/C(=C\COc1c(Cl)cccc1Cl)CC/C=C(\C)C1=CC(=O)C(C)(C)O1	30.7 µg/mL (≈ 77.7 µM)	26.2 µg/mL (≈ 66.3 µM)			35.3 µg/mL (≈ 89.3 µM)	15.5 µg/mL (≈ 39.2 µM)	27.4 µg/mL (≈ 69.3 µM)		
C/C(=C\COc1ccc2ccc(=O)oc2c1)C1CC(=O)C(C)(C)O1 (stereo not given)			226 µg/mL (≈ 688 µM)	211 µg/mL (≈ 643 µM)	215 µg/mL (≈ 655 µM)			107 µg/mL (≈ 326 µM)	97.5 µg/mL (≈ 297 µM)
C/C(=C\COc1ccc2ccc(=O)oc2c1)CC/C=C(\C)C1CC(=O)C(C)(C)O1 (stereo not given)			50.7 µg/mL (≈ 128 µM)	64.5 µg/mL (≈ 163 µM)	54.2 µg/mL (≈ 137 µM)			42.9 µg/mL (≈ 108 µM)	24.2 µg/mL (≈ 61 µM)
C/C(=C\COc1ccc2ccc(=O)oc2c1)C1=CC(=O)C(C)(C)O1 [GEIPARVARIN]			8.25 µg/mL (≈ 25.3 µM)	5.31 µg/mL (≈ 16.3 µM)	7.87 µg/mL (≈ 24.1 µM)			1.64 µg/mL (≈ 5.03 µM)	7.92 µg/mL (≈ 24.3 µM)
C/C(=C\COc1ccc2ccc(=O)oc2c1)CC/C=C(\C)C1=CC(=O)C(C)(C)O1			25.2 µg/mL (≈ 63.9 µM)	39.7 µg/mL (≈ 101 µM)	53.7 µg/mL (≈ 136 µM)			15.6 µg/mL (≈ 39.5 µM)	28.5 µg/mL (≈ 72.2 µM)
C/C(=C\COc1c(Cl)cccc1Cl)CC/C=C(\C)C1CC(=O)C(C)(C)O1 (stereo not given)	58 µg/mL (≈ 146 µM)		59.9 µg/mL (≈ 151 µM)		51.2 µg/mL (≈ 129 µM)	32.5 µg/mL (≈ 81.8 µM)	50.5 µg/mL (≈ 127 µM)		
C/C(=C\COc1ccc2ccccc2c1)CC/C=C(\C)C1CC(=O)C(C)(C)O1 (stereo not given)			47.9 µg/mL (≈ 127 µM)	24.9 µg/mL (≈ 65.8 µM)	38.4 µg/mL (≈ 101 µM)		26.9 µg/mL (≈ 71.1 µM)	48.8 µg/mL (≈ 129 µM)	

The next lines start with results.

IC50 (L1210 [2])	IC50 (Raji [5])	IC50 (Raji [7])	IC50 (L1210 [8])	SMILES	IC50 [1]	IC50 (MT4 [3])	IC50 [4]	IC50 (MT4 [6])	IC50 [9]
40.2 µg/mL (≈ 113 µM)	43 µg/mL (≈ 121 µM)			COc1ccc(OC/C=C(\C)CC/C=C(\C)C2=CC(=O)C(C)(C)O2)cc1	43.8 µg/mL (≈ 123 µM)	33.9 µg/mL (≈ 95.1 µM)	38.6 µg/mL (≈ 108 µM)		
		63.2 µg/mL (≈ 168 µM)	47.4 µg/mL (≈ 126 µM)	C/C(=C\COc1ccc2ccccc2c1)CC/C=C(\C)C1=CC(=O)C(C)(C)O1	56.4 µg/mL (≈ 150 µM)		51.6 µg/mL (≈ 137 µM)	38.6 µg/mL (≈ 103 µM)	
36.3 µg/mL (≈ 102 µM)	45.8 µg/mL (≈ 128 µM)			COc1cccc(OC/C=C(\C)CC/C=C(\C)C2=CC(=O)C(C)(C)O2)c1	45.9 µg/mL (≈ 129 µM)	34 µg/mL (≈ 95.4 µM)	35.9 µg/mL (≈ 101 µM)		
		40.3 µg/mL (≈ 123 µM)	38.7 µg/mL (≈ 119 µM)	C/C(=C\COc1ccccc1)CC/C=C(\C)C1=CC(=O)C(C)(C)O1	44.2 µg/mL (≈ 135 µM)	29.4 µg/mL (≈ 90.1 µM)	35.2 µg/mL (≈ 108 µM)		

— ChEMBL document CHEMBL1126046, “Geiparvarin analogues. 3. Synthesis and cytostatic activity of 3(2H)-furanone and 4,5-dihydro-3(2H)-furanone congeners of geiparvarin, containing a geraniol-like fragment in the side chain” (J Med Chem, 1992)
